Results on 79 compounds are retold here after PubChem BioAssay AID504323 (Broad Institute, 2011).

Several values for one entry are separate records, joined by “and”; a condition that tells them apart may be missing. Equal entries are not always repeated. Activity calls are given as the source filed them.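 Rule for the calls: active = compounds lowering the viability signal whose fitted AC50 is no more than ten times their top tested dose; inconclusive = flat fit with a 30 to 70% drop, or poor fit; inactive = the rest.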

In the first test the test system is U2OS HRE-luciferase cells, viability toxicity, luminescence. The test can be described thus: U2OS reporter cell viability with added zinc – zinc-supplemented medium, dry powder, cytotoxicity control for HIF pathway activator project, dose response (AID 504323).
Conditions: not given
The gist of the method:
(§1)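 Material – U2OS 3×HRE-luciferase reporter cells · Quantity – 6,000 cells/well · Medium – 50 µM zinc sulfate final · Doses – Eight-point compound series with threefold dilution steps · Timing – 24 h attachment, then 24 h compound exposure at 37 °C · Technique – CellTiter-Glo luminescence for cell viability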
Usually AC50 stands for the concentration at which the activity in the assay is half-maximal. Take `c1ccc(-c2nnc(-c3ccccn3)nc2Nc2nc3ccccc3s2)cc1`: the AC50 was 8.1 µM.

As to `O=C(NC1CCc2ccccc2C1)c1cc(-c2ccccc2)on1` (centres undefined), the AC50 was > 38 µM (inactive).

With `Cn1c(-c2ccccc2)cnc1Nc1nc(-c2ccccn2)nnc1-c1ccccc1`, the AC50 is > 38 µM (inactive).

On to `c1ccc(-c2nnc(-c3ccccn3)nc2Nc2cnc3ccccc3n2)cc1`, for which the AC50 was 10.1 µM.

Regarding `c1ccc(-c2nnc(Nc3nc(-c4ccccn4)nnc3-c3ccccc3)s2)cc1`, the AC50 is > 38 µM (inactive).

Tested on in another test: not listed separately
The description is as above. The following applies: U2OS HRE-luciferase cells, viability toxicity, luminescence; at 38 µM (top of the series). The gist of the method: as §1
For the compound `O=C(NC1Cc2ccccc2C1)c1cc(-c2ccccc2)on1`, the activity change, negative = toxicity was -8.56% (inactive).

`CN1CCN(C(=O)c2cc(-c3ccccc3)on2)CC1`: the activity change, negative = toxicity is 2.31% (inactive).

Consider `c1ccc(-c2nnc(-c3ccccn3)nc2N2CCC(c3ccccc3)C2)cc1` (centres undefined), for which the activity change, negative = toxicity was -12.2% (inactive).

For `c1ccc(-c2cccc(CNc3nc(-c4ccccn4)nnc3-c3ccccc3)c2)cc1`, the activity change, negative = toxicity was 21.1% (inactive).

Regarding `O=C(NCC1CCCCC1)c1cc(-c2ccccc2)on1`, the activity change, negative = toxicity is -11% (inactive).

On to `c1ccc(-c2nnc(-c3ccccn3)nc2NCC2CCOCC2)cc1`, for which the activity change, negative = toxicity is 14.9% (inactive).

Consider `c1ccc(-c2nnc(-c3ccccn3)nc2NCc2cccnc2)cc1`, for which the activity change, negative = toxicity is 30.2% (inactive).

`Cn1c(NC(=O)c2cc(-c3ccccc3)on2)nc2ccccc21`: the activity change, negative = toxicity is 16% (inactive).

Consider `O=C(NCc1ccccc1)c1cc(-c2ccccc2)on1`, for which the activity change, negative = toxicity is 4.7% (inactive).

With `O=C(Nc1ncc(-c2ccccc2)o1)c1cc(-c2ccccc2)on1`, the activity change, negative = toxicity is -2.78% (inactive).

With `Oc1ccc(CNC2CCc3ccccc32)c2cccnc12` (centres undefined), the activity change, negative = toxicity was -6.14% (inactive).

`c1ccc(-c2nnc(-c3ccccn3)nc2NCC2CC2)cc1`: the activity change, negative = toxicity was 20.9% (inactive).

In the case of `CN1CCN(c2nc(-c3ccccn3)nnc2-c2ccccc2)CC1`, the activity change, negative = toxicity is -11.4% (inactive).

In the case of `CC1CN(Cc2ccc(O)c3ncccc23)CC(C)O1` (centres undefined), the activity change, negative = toxicity was -3.44% (inactive).

As to `CC(C)(C)CCNC(=O)c1cc(-c2ccccc2)on1`, the activity change, negative = toxicity was -8.3% (inactive).

Regarding `CN(C)CCNC(=O)c1cc(-c2ccccc2)on1`, the activity change, negative = toxicity was 7.75% (inactive).

With `COc1ccccc1N1CCN(Cc2ccc(O)c3ncccc23)CC1`, the activity change, negative = toxicity was -14.5% (inactive).

`CC(Nc1nc(-c2ccccn2)nnc1-c1ccccc1)c1ccccc1` (centres undefined): the activity change, negative = toxicity is -0.542% (inactive).

In the case of `O=C(NCCCn1ccnc1)c1cc(-c2ccccc2)on1`, the activity change, negative = toxicity is -5.48% (inactive).

Take `Oc1ccc(CN2CCc3ccccc3C2)c2cccnc12`: the activity change, negative = toxicity is -93.5% (inactive) and -0.278% (inactive).

For the compound `c1ccc(-c2nnc(-c3ccccn3)nc2N2CCC(N3CCOCC3)CC2)cc1`, the activity change, negative = toxicity is 21.5% (inactive).

For the compound `CC(C)(C)OC(=O)N1CCN(Cc2ccc(O)c3ncccc23)CC1`, the activity change, negative = toxicity was 6.73% (inactive).

Consider `O=C(Nc1nc2ccccc2s1)c1cc(-c2ccccc2)on1`, for which the activity change, negative = toxicity was 18.7% (inactive).

Turning to `O=C(c1cc(-c2ccccc2)on1)N1CCC(CO)CC1`, the activity change, negative = toxicity was 9.31% (inactive).

In the case of `c1ccc(-c2cnc(Nc3nc(-c4ccccn4)nnc3-c3ccccc3)s2)cc1`, the activity change, negative = toxicity is 10.3% (inactive).

For the compound `O=C(Nc1nc(-c2ccccc2)cs1)c1cc(-c2ccccc2)on1`, the activity change, negative = toxicity was 7.74% (inactive).

Turning to `Cc1cccc(Nc2nc(-c3ccccn3)nnc2-c2ccccc2)n1`, the activity change, negative = toxicity is -13.3% (inactive).

As to `c1ccc(-c2csc(Nc3nc(-c4ccccn4)nnc3-c3ccccc3)n2)cc1`, the activity change, negative = toxicity was -2.4% (inactive).

As for `c1ccc(-c2nnc(-c3ccccn3)nc2NCCN2CCOCC2)cc1`, the activity change, negative = toxicity was 3.62% (inactive).

For the compound `O=C(NCC1CC1)c1cc(-c2ccccc2)on1`, the activity change, negative = toxicity is 22.5% (inactive).

Take `O=C(Nc1cn2ccccc2n1)c1cc(-c2ccccc2)on1`: the activity change, negative = toxicity is 10.3% (inactive).

`O=C(Nc1ccc2ccccc2n1)c1cc(-c2ccccc2)on1`: the activity change, negative = toxicity was 16.8% (inactive).

Take `COc1cccc(CNc2nc(-c3ccccn3)nnc2-c2ccccc2)c1`: the activity change, negative = toxicity is -8.43% (inactive).

Take `CCCCNC(=O)c1cc(-c2ccccc2)on1`: the activity change, negative = toxicity is 15.6% (inactive).

For the compound `O=C(NCCN1CCCCC1)c1cc(-c2ccccc2)on1`, the activity change, negative = toxicity was 14.1% (inactive).

As to `Cc1cccc(NC(=O)c2cc(-c3ccccc3)on2)n1`, the activity change, negative = toxicity is 2.1% (inactive).

Take `Cc1ccccc1CNC(=O)c1cc(-c2ccccc2)on1`: the activity change, negative = toxicity was 6.54% (inactive).

Take `c1ccc(-c2ccc(CNc3nc(-c4ccccn4)nnc3-c3ccccc3)cc2)cc1`: the activity change, negative = toxicity is 7.11% (inactive).

Regarding `Cc1cccc(CNC(=O)c2cc(-c3ccccc3)on2)c1`, the activity change, negative = toxicity was -2.43% (inactive).

As to `c1ccc(-c2nnc(-c3ccccn3)nc2N2CCC(C3CCCCC3)C2)cc1` (centres undefined), the activity change, negative = toxicity was 25.2% (inactive).

As to `O=C(NCCN1CCOCC1)c1cc(-c2ccccc2)on1`, the activity change, negative = toxicity is 10.8% (inactive).

As for `Cc1ccccc1CNc1nc(-c2ccccn2)nnc1-c1ccccc1`, the activity change, negative = toxicity was -8.68% (inactive).

As to `Cc1ccc(Nc2nc(-c3ccccn3)nnc2-c2ccccc2)cn1`, the activity change, negative = toxicity was 3.19% (inactive).

For the compound `O=C(c1cc(-c2ccccc2)on1)N1CCN(c2ccncc2)CC1`, the activity change, negative = toxicity is -1.95% (inactive).

As to `O=C(Nc1cnc2ccccc2c1)c1cc(-c2ccccc2)on1`, the activity change, negative = toxicity was 5.21% (inactive).

Turning to `c1ccc(-c2nnc(-c3ccccn3)nc2N2CCN(c3ccncc3)CC2)cc1`, the activity change, negative = toxicity is 16.2% (inactive).

In the case of `c1ccc(-c2nnc(-c3ccccn3)nc2NCCc2ccccn2)cc1`, the activity change, negative = toxicity was 12.3% (inactive).

Regarding `c1ccc(-c2nnc(-c3ccccn3)nc2NCCCN2CCOCC2)cc1`, the activity change, negative = toxicity is 23.8% (inactive).

In the case of `Oc1ccc(CN2CCC(Cc3ccccc3)CC2)c2cccnc12`, the activity change, negative = toxicity was -1.98% (inactive).

For `Clc1cccc(CNc2nc(-c3ccccn3)nnc2-c2ccccc2)c1`, the activity change, negative = toxicity is -1.81% (inactive).

As to `O=C(c1cc(-c2ccccc2)on1)N1CCC(N2CCCC2)CC1`, the activity change, negative = toxicity is 4.1% (inactive).

Regarding `O=C(c1cc(-c2ccccc2)on1)N1CCc2cccnc21`, the activity change, negative = toxicity is -4.78% (inactive).

`Cn1c(-c2ccccc2)cnc1NC(=O)c1cc(-c2ccccc2)on1`: the activity change, negative = toxicity was -1.6% (inactive).

With `Cc1ccc(CNC(=O)c2cc(-c3ccccc3)on2)cc1`, the activity change, negative = toxicity was -12.8% (inactive).

Turning to `Cc1ccc(NC(=O)c2cc(-c3ccccc3)on2)cn1`, the activity change, negative = toxicity was -11.1% (inactive).

As to `O=C(NCCCN1CCOCC1)c1cc(-c2ccccc2)on1`, the activity change, negative = toxicity is 15.2% (inactive).

Take `Cc1ccc(CNc2nc(-c3ccccn3)nnc2-c2ccccc2)cc1`: the activity change, negative = toxicity was 4.61% (inactive).

In the case of `OCC1CCN(Cc2ccc(O)c3ncccc23)CC1`, the activity change, negative = toxicity is -18.1% (inactive).

Take `O=C(c1cc(-c2ccccc2)on1)N1CCC(N2CCOCC2)CC1`: the activity change, negative = toxicity is 2.52% (inactive).

For the compound `O=C(NCCCO)c1cc(-c2ccccc2)on1`, the activity change, negative = toxicity is 3.54% (inactive).

As to `c1ccc(-c2nnc(-c3ccccn3)nc2NCc2ccccn2)cc1`, the activity change, negative = toxicity was -3.76% (inactive).

On to `c1ccc(CNc2nc(-c3ccccn3)nnc2-c2ccccc2)cc1`, for which the activity change, negative = toxicity is 11.5% (inactive).

For `CC(C)(C)CCNc1nc(-c2ccccn2)nnc1-c1ccccc1`, the activity change, negative = toxicity is -16.3% (inactive).

For `O=C(NCCCCO)c1cc(-c2ccccc2)on1`, the activity change, negative = toxicity was 6.82% (inactive).

Turning to `CN(C)c1nc(-c2ccccn2)nnc1-c1ccccc1`, the activity change, negative = toxicity is 33.4% (inactive).

`OCC1CCN(c2nc(-c3ccccn3)nnc2-c2ccccc2)CC1`: the activity change, negative = toxicity is 10.9% (inactive).

For the compound `Cc1cccc(CNc2nc(-c3ccccn3)nnc2-c2ccccc2)c1`, the activity change, negative = toxicity is -2.48% (inactive).

As to `C[C@H](Nc1nc(-c2ccccn2)nnc1-c1ccccc1)C1CCCCC1`, the activity change, negative = toxicity was -13.5% (inactive).

Turning to `COc1ccc(CNc2nc(-c3ccccn3)nnc2-c2ccccc2)cc1`, the activity change, negative = toxicity was 1.65% (inactive).

Consider `C=CCNc1nc(-c2ccccn2)nnc1-c1ccccc1`, for which the activity change, negative = toxicity was 29% (inactive).

As to `c1ccc(CCNc2nc(-c3ccccn3)nnc2-c2ccccc2)cc1`, the activity change, negative = toxicity is -7.93% (inactive).

As to `O=C(Nc1ncc2ccccc2n1)c1cc(-c2ccccc2)on1`, the activity change, negative = toxicity was -15.3% (inactive).

With `OCCCNc1nc(-c2ccccn2)nnc1-c1ccccc1`, the activity change, negative = toxicity was 17.6% (inactive).

For the compound `O=C(Nc1nnc(-c2ccccc2)s1)c1cc(-c2ccccc2)on1`, the activity change, negative = toxicity is 16.2% (inactive).
